Here are results for 22 compounds from ChEMBL document CHEMBL2046332, “Substrate analog studies of the ω-regiospecificity of Mycobacterium tuberculosis cholesterol metabolizing cytochrome P450 enzymes CYP124A1, CYP125A1 and CYP142A1” (Bioorg Med Chem, 2012).

The test system of series [1] is Mycobacterium tuberculosis. Nature of the series: Activity of Mycobacterium tuberculosis CYP142A1 assessed as compound oxidation at 50 uM incubated for 1 hr at 25 degC by GC-MS method. The essentials:
(§1)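 Each P450 (250 nM) was incubated with 50 μM substrate, 5 μg catalase, 50 μg/mL ferredoxin, 0.16 U/mL ferredoxin-NADP+ reductase, and an NADPH-regenerating system (1 mM glucose-6-phosphate, 2.4 U/mL G6P dehydrogenase, 5 mM MgCl2, 800 μM NADP+). Buffer was 50 mM potassium phosphate pH 7.5, 25 °C, 1 h. Quenched with HCl, extracted into hexanes, TMS-derivatised, GC-MS. Controls lacked P450 or NADPH.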

Series [2] deals with Mycobacterium tuberculosis. Nature of the series: Activity of Mycobacterium tuberculosis CYP124A1 assessed as compound oxidation at 50 uM incubated for 1 hr at 25 degC by GC-MS method. The essentials:
as §1

Series [3] has as its target T1, Steroid C26-monooxygenase (Mycobacterium tuberculosis, UniProt P9WPP1).
T1 sequence (P9WPP1 whole entry): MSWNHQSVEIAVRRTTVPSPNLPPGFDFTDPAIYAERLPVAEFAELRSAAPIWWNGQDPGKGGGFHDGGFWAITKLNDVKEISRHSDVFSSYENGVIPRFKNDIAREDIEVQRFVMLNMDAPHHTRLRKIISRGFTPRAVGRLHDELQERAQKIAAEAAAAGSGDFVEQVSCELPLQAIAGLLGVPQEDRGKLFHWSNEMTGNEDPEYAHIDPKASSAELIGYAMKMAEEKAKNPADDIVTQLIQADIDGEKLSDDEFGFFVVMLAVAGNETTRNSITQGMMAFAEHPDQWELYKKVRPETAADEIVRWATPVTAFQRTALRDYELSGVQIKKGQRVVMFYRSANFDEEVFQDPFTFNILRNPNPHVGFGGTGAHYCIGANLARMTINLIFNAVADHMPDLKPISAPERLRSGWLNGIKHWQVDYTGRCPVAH
Put plainly: Activity of Mycobacterium tuberculosis CYP125A1 assessed as relative apparent turnover number at 50 uM incubated for 1 hr at 25 degC by GC-MS method relative to cholesterol.

Series [4] concerns the target T1, Steroid C26-monooxygenase. Put plainly: Binding affinity to Mycobacterium tuberculosis CYP125A1 assessed as type 1 binding mode at 0.05 to 0.2 uM by UV-visible spectrophotometry. The essentials: (§2)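 Spectral titration of each P450 with steroid solubilised in methyl β-cyclodextrin. Ligand-induced low-spin/high-spin shifts were followed in the Soret region and at ~650 nm to assign binding type. Absolute spectra of the P450–steroid complexes were also examined.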

The subject of series [5] is Mycobacterium tuberculosis. Nature of the series: Activity of Mycobacterium tuberculosis CYP142A1 assessed as apparent turnover number at 50 uM incubated for 1 hr at 25 degC by GC-MS method. The essentials: as §1
Series [6] deals with Mycobacterium tuberculosis. Nature of the series: Activity of Mycobacterium tuberculosis CYP124A1 assessed as relative apparent turnover number at 50 uM incubated for 1 hr at 25 degC by GC-MS method relative to cholesterol.
The subject of series [7] is Mycobacterium tuberculosis. Put plainly: Binding affinity to Mycobacterium tuberculosis CYP142A1 assessed as type 1 binding mode at 0.05 to 0.2 uM by UV-visible spectrophotometry. The essentials: as §2
Series [8] has as its system Mycobacterium tuberculosis. Nature of the series: Binding affinity to Mycobacterium tuberculosis CYP124A1 assessed as type 1 binding mode at 0.05 to 0.2 uM by UV-visible spectrophotometry. A digest of the protocol:
as §2

Series [9] deals with T1, Steroid C26-monooxygenase. Put plainly: Activity of Mycobacterium tuberculosis CYP125A1 assessed as apparent turnover number at 50 uM incubated for 1 hr at 25 degC by GC-MS method. The essentials: as §1
The test system of series [10] is Mycobacterium tuberculosis. Put plainly: Activity of Mycobacterium tuberculosis CYP124A1 assessed as apparent turnover number at 50 uM incubated for 1 hr at 25 degC by GC-MS method. The essentials: as §1
The test system of series [11] is Mycobacterium tuberculosis. Put plainly: Activity of Mycobacterium tuberculosis CYP142A1 assessed as relative apparent turnover number at 50 uM incubated for 1 hr at 25 degC by GC-MS method relative to cholesterol.
Series [12] concerns the target T1, Steroid C26-monooxygenase. Put plainly: Binding affinity to Mycobacterium tuberculosis CYP125A1 assessed as type 1a binding mode at > 0.05 to 0.2 uM by UV-visible spectrophotometry. The essentials:
as §2

Activity calls are given as the source filed them. No cut-off for these calls is given here.

`C=CCCC[C@@H](C)[C@H]1CC[C@H]2[C@@H]3CCC4=CC(=O)CC[C@]4(C)[C@H]3CC[C@]12C`: the outcome in series [1] and in series [2] was Active.

`CC(Cl)CCC[C@@H](C)[C@H]1CC[C@H]2[C@@H]3CC=C4C[C@@H](O)CC[C@]4(C)[C@H]3CC[C@]12C` (mixture of isomers): the Activity in [3] was 26%; in series [4], “Active”; in series [6], 29.8%; in series [11], 53.7%. In addition, the figures for the Kcat(app) in series [5], in [9] and in series [10] were 0.15 s⁻¹, 0.122 s⁻¹ and 0.0075 s⁻¹, respectively. In addition, the result in series [7] and in series [8] was Active.

On to `CC(C)=CCC[C@@H](C)[C@H]1CC[C@@]2(C)C3=C(CC[C@]12C)[C@@]1(C)CC[C@H](O)C(C)(C)[C@@H]1CC3` [LANOSTEROL], for which the values for the Activity in [3], in [4] and in series [11] were 37%, “Active” and 132%, respectively. Besides, the Kcat(app) in [5] amounted to 0.368 s⁻¹; in [9], 0.1728 s⁻¹. For the same compound, the result in series [7] and in series [8] was Active.

For `C[C@H](CCCBr)[C@H]1CC[C@H]2[C@@H]3CCC4=CC(=O)CC[C@]4(C)[C@H]3CC[C@]12C`, the result in [1] and in series [2] was Active.

As to `CC(Cl)CCC[C@@H](C)[C@H]1CC[C@H]2[C@@H]3CCC4=CC(=O)CC[C@]4(C)[C@H]3CC[C@]12C` (mixture of isomers), the outcome in [1] and in series [2] was Active.

For `CSCCC[C@@H](C)[C@H]1CC[C@H]2[C@@H]3CCC4=CC(=O)CC[C@]4(C)[C@H]3CC[C@]12C`, the result in [1] and in [2] was Active.

`CC(C)=CCC[C@@H](C)[C@H]1CC[C@H]2[C@@H]3CCC4=CC(=O)CC[C@]4(C)[C@H]3CC[C@]12C`: the result in [1] and in series [2] was Active.

On to `CSCCC[C@@H](C)[C@H]1CC[C@H]2[C@@H]3CC=C4C[C@@H](O)CC[C@]4(C)[C@H]3CC[C@]12C`, for which, in series [12], the outcome was Active. Also, the outcome in [7] and in series [8] was Active.

Regarding `CC(Br)CCC[C@@H](C)[C@H]1CC[C@H]2[C@@H]3CC=C4C[C@@H](O)CC[C@]4(C)[C@H]3CC[C@]12C` (mixture of isomers), the Activity in series [3] was 65.1%; in series [4], “Active”; in series [6], 67.3%; in [11] it was 107%. Also, the figures for the Kcat(app) in series [5], in series [9] and in [10] were 0.299 s⁻¹, 0.3037 s⁻¹ and 0.0168 s⁻¹, respectively. Also, the outcome in series [7] and in series [8] was Active.

Take `CCC(C)CCC[C@@H](C)[C@H]1CC[C@H]2[C@@H]3CC=C4C[C@@H](O)CC[C@]4(C)[C@H]3CC[C@]12C` (mixture of isomers): the Activity in series [3] was 68.1%; in [4], “Active”; in series [11], 58.7%. For the same compound, the results for the Kcat(app) in [5] and in series [9] were 0.163 s⁻¹ and 0.317 s⁻¹, respectively. The result in series [7] and in series [8] was Active.

Regarding `CCCCC[C@@H](C)[C@H]1CC[C@H]2[C@@H]3CCC4=CC(=O)CC[C@]4(C)[C@H]3CC[C@]12C`, the outcome in series [1] and in series [2] was Active.

For `CCCCC[C@@H](C)[C@H]1CC[C@H]2[C@@H]3CC=C4C[C@@H](O)CC[C@]4(C)[C@H]3CC[C@]12C`, the Activity in series [3] was 18%; in series [4], “Active”; in [6], 48.6%; in [11], 11.7%. Besides, the Kcat(app) turned out to be 0.0317 s⁻¹ in series [5], 0.085 s⁻¹ in series [9] and 0.0117 s⁻¹ in series [10]. In addition, the result in [7] and in [8] was Active.

In the case of `CC(C)CCC[C@@H](C)[C@H]1CC[C@H]2[C@@H]3CCC4=CC(=O)CC[C@]4(C)[C@H]3CC[C@]12C` [4-CHOLESTEN 3-ONE], the result in [1], in [7], in series [8] and in series [2] was Active. Also, the outcome in [4] was Active.

As for `CC(C)=CCC[C@@H](C)[C@H]1CC[C@H]2[C@@H]3CC=C4C[C@@H](O)CC[C@]4(C)[C@H]3CC[C@]12C` [DESMOSTEROL], the Activity in [3] is 47.5%; in series [4] it was “Active”; in series [6] it was 91.2%; in [11], 41.4%. The results for the Kcat(app) in [5], in series [9] and in series [10] were 0.115 s⁻¹, 0.2215 s⁻¹ and 0.0228 s⁻¹, respectively. The result in [7] and in series [8] was Active.

On to `CC(Br)CCC[C@@H](C)[C@H]1CC[C@H]2[C@@H]3CCC4=CC(=O)CC[C@]4(C)[C@H]3CC[C@]12C` (mixture of isomers), for which the result in series [1] and in series [2] was Active.

Turning to `CC(C)CCC[C@@H](C)[C@H]1CC[C@H]2[C@@H]3CC[C@@H]4C[C@@H](O)CC[C@]4(C)[C@H]3CC[C@]12C` [COPROSTANOL], the Activity is 50.9% in series [3], “Active” in [4], 68.4% in series [6] and 43.1% in series [11]. Further, the Kcat(app) was 0.12 s⁻¹ in [5], 0.2373 s⁻¹ in [9] and 0.0172 s⁻¹ in series [10]. The result in series [7] and in series [8] was Active.

Take `CC(C)=CCC[C@@H](C)[C@H]1CC[C@@]2(C)C3=C(CC[C@]12C)[C@@]1(C)CCC(=O)C(C)(C)[C@@H]1CC3`: the result in series [1] and in series [2] was Active.

In the case of `C[C@H](CCCBr)[C@H]1CC[C@H]2[C@@H]3CC=C4C[C@@H](O)CC[C@]4(C)[C@H]3CC[C@]12C`, in [12], the outcome was Active. Also, the result in series [7] and in series [8] was Active.

Turning to `CCC(C)CCC[C@@H](C)[C@H]1CC[C@H]2[C@@H]3CCC4=CC(=O)CC[C@]4(C)[C@H]3CC[C@]12C` (mixture of isomers), the outcome in series [1] and in series [2] was Active.

Consider `C=C(C)CCC[C@@H](C)[C@H]1CC[C@H]2[C@@H]3CCC4=CC(=O)CC[C@]4(C)[C@H]3CC[C@]12C`, for which the outcome in series [1] and in series [2] was Active.

`CC(C)CCC[C@@H](C)[C@H]1CC[C@H]2[C@@H]3CC[C@@H]4CC(=O)CC[C@]4(C)[C@H]3CC[C@]12C`: the outcome in series [1] and in series [2] was Active.

As to `CC(C)CCC[C@@H](C)[C@H]1CC[C@H]2[C@@H]3CC=C4C[C@@H](O)CC[C@]4(C)[C@H]3CC[C@]12C` [CHOLESTEROL], the result in [4] was Active. In addition, the results for the Kcat(app) in series [5], in series [9] and in [10] were 0.278 s⁻¹, 0.467 s⁻¹ and 0.025 s⁻¹, respectively. Also, the outcome in series [7] and in series [8] was Active.
